Measurements as given in ChEMBL document CHEMBL3046392, “Antifungal activities of N-arylbenzenesulfonamides against phytopathogens and control efficacy on wheat leaf rust and cabbage club root diseases” (Biosci Biotechnol Biochem, 2002).
Values after ≈ are worked out from the molar mass of the structure shown.

What was measured:
Type in all cases: functional
Plasmodiophora brassicae [1] = test: Antifungal activity against Plasmodiophora brassicae in cabbage seedlings transplanted after soil infestation with fungus followed by compound application to soil assessed as cabbage club root disease control efficacy at 500 ug/ml measured after 35 days post fungal inoculation
Summary of the method: (§1)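 Soil was inoculated with P. brassicae spore suspension (2×10⁶ spores/ml), then cabbage seedlings were transplanted. 10 ml of each compound solution was applied to assess disease suppression. Disease severity was assessed 35 days after inoculation, with control value calculated relative to untreated plants.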

Plasmodiophora brassicae [2] = test: Antifungal activity against Plasmodiophora brassicae in cabbage seedlings transplanted after soil infestation with fungus followed by compound application to soil assessed as cabbage club root disease control efficacy at 167 ug/ml measured after 35 days post fungal inoculation; summary of the method: as §1
Plasmodiophora brassicae [3] = test: Antifungal activity against Plasmodiophora brassicae in cabbage seedlings transplanted after soil infestation with fungus followed by compound application to soil assessed as cabbage club root disease control efficacy at 56 ug/ml measured after 35 days post fungal inoculation; summary of the method: as §1
Plasmodiophora brassicae [4] = test: Antifungal activity against Plasmodiophora brassicae in cabbage seedlings transplanted after soil infestation with fungus followed by compound application to soil assessed as cabbage club root disease control efficacy at 19 ug/ml measured after 35 days post fungal inoculation; summary of the method: as §1
Blumeria hordei = test: Antifungal activity against Blumeria graminis f. sp. hordei infected compound pre-treated barley seedlings at first-leaf stage assessed as barley powdery mildew disease control values at 50 ug/ml measured after 7 days post fungal inoculation
Summary of the method: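 Pot-grown barley seedlings at first-leaf stage were sprayed with compound dissolved in water+methanol (95+5) containing Tween 20 (250 mg/l), left 24 h, then inoculated with the powdery mildew fungus. Control value = 100 × (untreated − treated severity)/untreated severity.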

Puccinia recondita = test: Antifungal activity against Puccinia recondita infected on compound pre-treated wheat seedlings at first-leaf stage assessed as wheat leaf rust disease control values at 50 ug/ml measured after 7 days post fungal inoculation
Summary of the method: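 First-leaf wheat seedlings were sprayed with compound in water+methanol (95+5) with Tween 20 (250 mg/l) and left 24 h. They were sprayed with P. recondita spores (0.67 g/l, Tween 20 250 mg/l) and kept 1 day in a moist chamber at 20 °C, then moved to an incubation room. Infected leaf area was rated 7 days post-inoculation and converted to a control value relative to untreated plants.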

Phytophthora capsici [5] = test: Antifungal activity against Phytophthora capsici infected on compound pre-treated tomato seedlings at second-leaf stage assessed as tomato late blight disease control values at 50 ug/ml measured after 3 to 4 days post fungal inoculation
Botrytis cinerea [6] = test: Antifungal activity against Botryotinia fuckeliana infected compound pre-treated tomato seedlings at second-leaf stage assessed as tomato gray mould disease control values at 50 ug/ml measured after 3 to 4 days post fungal inoculation
Summary of the method: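 Greenhouse-grown potted tomato seedlings at second-leaf stage were sprayed with compound in water+methanol (95+5) with Tween 20 (250 mg/l), left 24 h, then spray-inoculated with B. cinerea spore suspension. Plants were kept in the dark at 25 °C, 100% RH. Severity was scored after 3–4 days, and control value = 100 × (untreated − treated severity)/untreated severity.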

Corticium = test: Antifungal activity against Corticium sasaki Matsu infected compound pre-treated rice seedlings at third-leaf stage assessed as rice sheath blight disease control values at 50 ug/ml measured after 4 days post fungal inoculation
Summary of the method: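 Rice seedlings at third-leaf stage were sprayed with compound in water+methanol (95+5) plus Tween 20 (250 mg/l) and left 24 h. They were inoculated with 7-day-old wheat–rice bran cultures of C. sasaki and held 4 days dark at 25 °C, 100% RH, then 4 days in a growth chamber (25 °C, 100% RH, 12 h light). Control value was calculated from disease severity relative to untreated plants.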

Pyricularia grisea = test: Antifungal activity against Magnaporthe grisea infected on compound pre-treated rice seedlings at second-leaf stage assessed as rice blast disease control values at 50 ug/ml measured after 5 days post fungal inoculation
Summary of the method: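 Rice seedlings grown in greenhouse pots at 25±5 °C, sprayed with compound in water+methanol (95+5) containing Tween 20 (250 mg/l) as wetting agent, left 24 h, then inoculated with M. grisea. Disease severity read as percentage infected leaf area 5 days after inoculation. Control value (%) = 100 × (untreated severity − treated severity)/untreated severity.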

Botrytis cinerea [7] = test: Antifungal activity against Botryotinia fuckeliana assessed as mycelial growth inhibition after 2 to 6 days; settings: read-out: ED50 (the source's name)
Summary of the method: (§2)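 Serially diluted compound was mixed into 1/5-strength PDA plates at […]. A 5-mm agar plug of each fungus was placed at the plate centre, with three replicate plates per concentration per fungus. Plates were incubated at 25 °C for 2–6 days, radial growth was measured, and ED₅₀ for mycelial growth inhibition was derived by probit analysis.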

Rhizoctonia solani = test: Antifungal activity against Rhizoctonia solani assessed as mycelial growth inhibition after 2 to 6 days; settings: read-out: ED50 (the source's name); summary of the method: as §2
Phytophthora capsici [8] = test: Antifungal activity against Phytophthora capsici assessed as mycelial growth inhibition after 2 to 6 days; settings: read-out: ED50 (the source's name); summary of the method: as §2
Globisporangium ultimum = test: Antifungal activity against Pythium ultimum assessed as mycelial growth inhibition after 2 to 6 days; settings: read-out: ED50 (the source's name); summary of the method: as §2

Row | SMILES | Efficacy (Plasmodiophora brassicae [1]) [%] | Efficacy (Plasmodiophora brassicae [2]) [%] | Efficacy (Plasmodiophora brassicae [3]) [%] | Efficacy (Plasmodiophora brassicae [4]) [%] | Activity (Blumeria hordei) [%] | Activity (Puccinia recondita) [%] | Activity (Phytophthora capsici [5]) [%] | Activity (Botrytis cinerea [6]) [%] | Activity (Corticium) [%] | Activity (Pyricularia grisea) [%] | EC50 (Botrytis cinerea [7]) [µg/mL] | EC50 (Rhizoctonia solani) [µg/mL] | EC50 (Phytophthora capsici [8]) [µg/mL] | EC50 (Globisporangium ultimum) [µg/mL] | Activity (Plasmodiophora brassicae [1]) [%]
1 | O=[N+]([O-])c1ccc(NS(=O)(=O)c2ccccc2)c(Cl)c1 | 95 | 82 | 83 | 17 | 2 | 9 | 0 | 0 | 0 | 3 | 28 (≈ 89.5 µM) | 14.4 (≈ 46 µM) | 9 (≈ 28.8 µM) | 5.4 (≈ 17.3 µM) | –
2 | O=[N+]([O-])c1ccc(NS(=O)(=O)c2ccccc2)cc1 | – | – | – | – | – | – | – | – | – | – | 65.7 (≈ 236 µM) | 42.3 (≈ 152 µM) | 10.3 (≈ 37 µM) | 6.9 (≈ 24.8 µM) | –
3 | O=S(=O)(Nc1ccc(C(F)(F)F)cc1)c1ccccc1 | 0 | 0 | 0 | 0 | 0 | 0 | 0 | 0 | 0 | 0 | 14.8 (≈ 49.1 µM) | 24.1 (≈ 80 µM) | 14.6 (≈ 48.5 µM) | 11.7 (≈ 38.8 µM) | –
4 | O=[N+]([O-])c1ccc(NS(=O)(=O)c2ccccc2)c(C(F)(F)F)c1 | – | – | – | – | – | – | – | – | – | – | 33.1 (≈ 95.6 µM) | 28.5 (≈ 82.3 µM) | 18.5 (≈ 53.4 µM) | 19.3 (≈ 55.8 µM) | –
5 | O=S(=O)(Nc1ccc(F)c(C(F)(F)F)c1)c1ccccc1 | – | – | – | – | – | – | – | – | – | – | 10.7 (≈ 33.5 µM) | 16.8 (≈ 52.6 µM) | 5.6 (≈ 17.5 µM) | 13.5 (≈ 42.3 µM) | –
6 | O=[N+]([O-])c1cccc(S(=O)(=O)Nc2ccc([N+](=O)[O-])cc2Cl)c1 | – | – | – | – | – | – | – | – | – | – | 63.6 (≈ 178 µM) | 34.8 (≈ 97.3 µM) | 7 (≈ 19.6 µM) | 7.2 (≈ 20.1 µM) | –
7 | O=[N+]([O-])c1cccc(S(=O)(=O)Nc2ccc([N+](=O)[O-])cc2C(F)(F)F)c1 | – | – | – | – | – | – | – | – | – | – | – | 26.2 (≈ 67 µM) | 233 (≈ 595 µM) | 155 (≈ 397 µM) | –
8 | O=[N+]([O-])c1cccc(S(=O)(=O)Nc2ccc(F)c(C(F)(F)F)c2)c1 | – | – | – | – | – | – | – | – | – | – | 3.5 (≈ 9.61 µM) | 6 (≈ 16.5 µM) | 60.8 (≈ 167 µM) | 10.1 (≈ 27.7 µM) | –
9 | O=[N+]([O-])c1ccc(NS(=O)(=O)c2ccc(Cl)c(C(F)(F)F)c2)c(Cl)c1 [FLUSULFAMIDE] | – | 42 | 17 | 0 | – | – | – | – | – | – | – | – | – | – | 62
10 | O=S(=O)(Nc1ccccc1)c1ccccc1 [PHENYL(PHENYLSULFONYL)AMINE] | – | – | – | – | – | – | – | – | – | – | 239 (≈ 1030 µM) | 68.9 (≈ 295 µM) | 66.6 (≈ 285 µM) | 75.4 (≈ 323 µM) | –
